Experimental data reported in ChEMBL document CHEMBL1125754, “Synthesis and antiviral activity of 9-alkoxypurines. 2. 9-(2,3-Dihydroxypropoxy)-, 9-(3,4-dihydroxybutoxy)-, and 9-(1,4-dihydroxybut-2-oxy)purines” (J Med Chem, 1991).

Key:
Human alphaherpesvirus 1 = assay: Compound was tested for its antiviral activity against HSV-1 (SC16) using plaque reduction assay.; assay type: functional, organism-based
Summary of the method: (§1)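 MRC-5 cell monolayers were infected with about 50 PFU of virus. Compounds were present at various concentrations for the whole incubation; stocks were 10 mg/mL in Me2SO, diluted in culture medium. IC50 is the concentration that cut plaque count to 50% of untreated controls.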

Human alphaherpesvirus 2 [1] = assay: Compound was tested for its antiviral activity against HSV-2 (MS) using plaque reduction assay.; assay type: functional, organism-based; summary of the method: as §1
Human alphaherpesvirus 3 [2] = assay: Compound was tested for its antiviral activity against VZV (Ellen) using plaque reduction assay.; assay type: functional, organism-based; summary of the method: as §1
Human alphaherpesvirus 3 [3] = assay: Compound was tested for its antiviral activity against VZV(Ellen) using plaque reduction assay.
Human alphaherpesvirus 2 [4] = assay: Compound was tested for its antiviral activity against HSV-2(MS) using plaque reduction assay.; assay type: functional, organism-based; summary of the method: as §1

Row | SMILES | IC50 (Human alphaherpesvirus 1) [µM] | IC50 (Human alphaherpesvirus 2 [1]) [µM] | IC50 (Human alphaherpesvirus 3 [2]) [µM] | IC50 (Human alphaherpesvirus 3 [3]) [µM] | IC50 (Human alphaherpesvirus 2 [4]) [µM]
1 | Nc1nc(O)c2ncn(OC[C@H](O)CO)c2n1 | > 415 | > 415 | > 415 | – | –
2 | Nc1nc(O)c2ncn(OCCC(O)CO)c2n1 (centres undefined) | > 390 | > 390 | > 390 | – | –
3 | Nc1nc(O)c2ncn(O[C@@H](CO)CCO)c2n1 | 390 | > 390 | > 390 | – | –
4 | Nc1nc(O)c2ncn(O[C@H](CO)CCO)c2n1 | 36 | > 390 | 8.3 | – | –
5 | Nc1nc(O)c2ncn(OC(CO)CCO)c2n1 (centres undefined) | 43 | > 390 | 30 | – | –
6 | Nc1nc(O)c2ncn(OCC(O)CO)c2n1 (centres undefined) | 7.9 | 2.8 | 154 | – | –
7 | Nc1nc(O)c2ncn(OC[C@@H](O)CO)c2n1 | 2.7 | 0.46 | 62 | – | –
8 | Nc1nc2c(ncn2COCCO)c(=O)[nH]1 [ACYCLOVIR] | 4.8 | – | – | 15 | 1.2
